Data taken from ChEMBL document CHEMBL1145814, “Antiretroviral activity of semisynthetic derivatives of glycopeptide antibiotics” (J Med Chem, 2003).
Converted amounts (≈) assume the structure as drawn.

Tests used:
Mus musculus [1] = organism: Mus musculus; assay: Minimal inhibitory concentration required to cause a microscopic detectable alteration of C3H/3T3 embryo murine fibroblast cell morphology; format: functional
Method in brief: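 Uninfected C3H/3T3 murine embryo fibroblast cultures were exposed to test compound and checked microscopically for changes in cell morphology. The MIC is the concentration causing a microscopically detectable alteration of morphology.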

Mus musculus [2] = organism: Mus musculus; assay: Effective concentration of compound required to protect C3H/3T3 embryo murine fibroblasts against the MSV induced transformation; format: functional, organism-based; settings: Mus musculus, C3H/3T3
Method in brief: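 Monolayer murine embryo fibroblast C3H/3T3 cultures were infected with Moloney murine sarcoma virus at 75 focus-forming units and cultured with test compound. Transformation was examined microscopically on day 6 postinfection. EC50 is the concentration protecting cells against MSV-induced transformation by 50%.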

L1210 = assay: Inhibitory concentration of compound against proliferation of murine lukemia cells L1210 was determined; format: functional, cell-based; settings: Mus musculus
Method in brief: (§1)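 (5–7.5) × 10^4 cells per well were incubated with test compound at 37 °C in a humidified CO2 atmosphere. L1210 murine leukemia cells grew for 48 h, and CEM and Molt4/clone 8 human lymphocytes grew for 72 h. Cells were then counted with a Coulter counter. IC50 is the concentration inhibiting proliferation by 50%.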

CCRF-CEM = assay: Inhibitory concentration against proliferation of human T-lymphocytic (CEM) cells; format: functional, cell-based; settings: Homo sapiens, CCRF-CEM; method in brief: as §1
[3] = test system: Human immunodeficiency virus 1; assay: Effective concentration of compound required to protect human T-lymphocytic cells against the cytopathogenicity of HIV-1; format: functional, organism-based; settings: Human immunodeficiency virus 1
MOLT-4 = assay: Inhibitory concentration of compound against proliferation of human T-lymphocytic cells MOLT-4/C8 was determined; format: functional, cell-based; method in brief: as §1
[4] = test system: Human immunodeficiency virus 2; assay: Concentration required to protect human T-lymphocytic cells against the cytopathogenicity of HIV-2; format: functional, organism-based; settings: Human immunodeficiency virus 2

IC50 (L1210) | IC50 (CCRF-CEM) | EC50 [3] | IC50 (MOLT-4) | EC50 [4] | SMILES | MIC (Mus musculus [1]) | EC50 (Mus musculus [2])
> 500 µM | > 500 µM | 15 µM | > 500 µM | 17 µM | NCCCCCCNC(=O)[C@@H]1NC(=O)C2NC(=O)C(NC(=O)C3NC(=O)C4NC(=O)C(Cc5ccc(c(Cl)c5)Oc5cc3cc(c5O)Oc3ccc(cc3Cl)C2O)NC(=O)C(N)c2ccc(O)c(c2)Oc2cc(O)cc4c2)c2ccc(O)c(c2)-c2c(O)cc(O)cc21 (some centres undefined) | 20 µM (≈ 25.9 µg/mL) | > 4 µM
364 µM | 248 µM | 9.5 µM | > 500 µM | 15 µM | COC(=O)[C@@H]1NC(=O)C2NC(=O)C(NC(=O)C3NC(=O)C4NC(=O)C(Cc5ccc(c(Cl)c5)Oc5cc3cc(c5O)Oc3ccc(cc3Cl)C2O)NC(=O)C(N)c2ccc(O)c(c2)Oc2cc(O)cc4c2)c2ccc(O)c(c2)-c2c(O)cc(O)cc21 (some centres undefined) | > 100 µM | 12 µM
> 500 µM | > 500 µM | 115 µM | > 500 µM | > 250 µM | CNC1C(=O)NC2Cc3ccc(cc3)Oc3cc4cc(c3OC3OC(C(=O)O)C(O)C(O)C3N)Oc3ccc(cc3Cl)C(O)C3NC(=O)C(NC(=O)C4NC(=O)C(NC2=O)c2cc(cc(O)c2Cl)Oc2cc1ccc2O)c1ccc(O)c(c1)-c1c(O)cc(O)cc1[C@H](C(=O)O)NC3=O (some centres undefined) | > 100 µM | > 100 µM
> 500 µM | > 500 µM | 80 µM | > 500 µM | 190 µM | CNC(=O)[C@@H]1NC(=O)C2NC(=O)C(NC(=O)C3NC(=O)C4NC(=O)C(NC(=O)C(N)c5ccc(O)c(c5)Oc5cc(O)cc4c5)C(O)c4ccc(c(Cl)c4)Oc4cc3cc(c4O[C@@H]3O[C@@H](CO)[C@@H](O)[C@H](O)[C@@H]3NC(=O)CCCCCCC(C)C)Oc3ccc(cc3Cl)C2O[C@@H]2O[C@@H](CO)[C@@H](O)[C@H](O)[C@@H]2NC(C)=O)c2ccc(O)c(c2)-c2c(O[C@H]3O[C@H](CO)[C@@H](O)[C@@H](O)[C@@H]3O)cc(O)cc21 (some centres undefined) | > 100 µM | 75 µM
> 500 µM | > 500 µM | 17 µM | > 500 µM | 100 µM | CC(=O)N[C@@H]1[C@H](OC2c3ccc(c(Cl)c3)Oc3cc4cc(c3O[C@@H]3O[C@@H](CO)[C@@H](O)[C@H](O)[C@@H]3NC(=O)CCCCCCC(C)C)Oc3ccc(cc3Cl)C(O)C3NC(=O)C(N)c5ccc(O)c(c5)Oc5cc(O)cc(c5)C(NC3=O)C(=O)NC4C(=O)NC3C(=O)NC2C(=O)N[C@@H](C(=O)O)c2cc(O)cc(O[C@H]4O[C@H](CO)[C@@H](O)[C@@H](O)[C@@H]4O)c2-c2cc3ccc2O)O[C@@H](CO)[C@@H](O)[C@@H]1O (some centres undefined) | > 100 µM | > 100 µM
33 µM | 83 µM | 10 µM | 39 µM | 4 µM | O=C1NC2C(=O)NC3C(=O)NC4C(=O)NC(C(=O)N[C@@H](C(=O)O)c5cc(O)cc(O)c5-c5cc4ccc5O)C(O)c4ccc(c(Cl)c4)Oc4cc3cc(c4O)Oc3ccc(cc3Cl)CC1NC(=O)C(NC(=O)C13CC4CC(CC(C4)C1)C3)c1ccc(O)c(c1)Oc1cc(O)cc2c1 (some centres undefined) | 100 µM (≈ 136 µg/mL) | 11 µM

SMILES | IC50 (L1210) | IC50 (CCRF-CEM) | EC50 [3] | IC50 (MOLT-4) | EC50 [4] | MIC (Mus musculus [1]) | EC50 (Mus musculus [2])
CN[C@H](CC(C)C)C(=O)N[C@H]1C(=O)N[C@@H](CC(N)=O)C(=O)N[C@H]2C(=O)N[C@H]3C(=O)N[C@H](C(=O)N[C@H](C(=O)O)c4cc(O)cc(O)c4-c4cc3ccc4O)[C@H](O)c3ccc(c(Cl)c3)Oc3cc2cc(c3O[C@@H]2O[C@H](CO)[C@@H](O)[C@H](O)[C@H]2O[C@H]2C[C@](C)(N)[C@H](O)[C@H](C)O2)Oc2ccc(cc2Cl)[C@H]1O [VANCOMYCIN] | > 500 µM | > 500 µM | > 250 µM | > 500 µM | > 250 µM | > 100 µM | > 100 µM
